Data published in ChEMBL document CHEMBL2401612, “Design, synthesis and characterization of peptidomimetic conjugate of BODIPY targeting HER2 protein extracellular domain” (Eur J Med Chem, 2013).
Calls of active or inactive are those of the source. The calls are words filed in the database; no cut-off is given here.

How the values were obtained:
[1] = Cellular uptake in human SKBR3 cells plasma membrane overexpressing HER2 at 0.4 uM after 24 hrs by membrane tracking-based confocal microscopic analysis; assay type: ADME, cell-based; conditions: sk-br-3, 24 h
Outline: (§1)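 SKBR-3 cells in chamber wells given 0.4 μM BODIPY conjugate at 37 °C for 24 or 48 h, PBS-washed and fixed in ice-cold methanol at −20 °C for 5 min. Membrane tracker (5 min) or Lyso tracker (30 min) in serum-free medium added at 37 °C. Mounted slides imaged by confocal microscopy at 40X under oil with argon and HeNe lasers to assess co-localization.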

SK-BR-3 [2] = test: Cellular uptake in human SKBR3 cells overexpressing HER2 at 0.4 uM after 48 hrs by lyso tracking-based confocal microscopic analysis; assay type: ADME, cell-based; conditions: sk-br-3, 48 h; outline: as §1
SK-BR-3 [3] = test: Cellular uptake in human SKBR3 cells overexpressing HER2 at 1 to 10 uM by fluorescence plate reader analysis; assay type: ADME, cell-based; conditions: sk-br-3, 10 µM, TDE = time-dependent effect
Outline: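 Fluorescent BODIPY conjugate diluted in McCoy's medium to 1 and 10 μM and added to SKBR-3 cells (10,000/well, grown 24 h) at 37 °C. At 0, 12, 24, 36, 48 and 72 h, medium removed and cells washed twice with PBS. Cell-associated fluorescence read on a plate reader at 490/530 nm excitation/emission.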

[4] = biological target: Receptor tyrosine-protein kinase erbB-2 (Homo sapiens) (UniProt P04626); test: Binding affinity to HER2 extracellular domain in human SKBR3 cells assessed as inhibition of EGFR binding; assay type: cell-based; conditions: SK-BR-3
Receptor tyrosine-protein kinase erbB-2 (Homo sapiens), sequence (P04626 whole entry, the tested form may be a part): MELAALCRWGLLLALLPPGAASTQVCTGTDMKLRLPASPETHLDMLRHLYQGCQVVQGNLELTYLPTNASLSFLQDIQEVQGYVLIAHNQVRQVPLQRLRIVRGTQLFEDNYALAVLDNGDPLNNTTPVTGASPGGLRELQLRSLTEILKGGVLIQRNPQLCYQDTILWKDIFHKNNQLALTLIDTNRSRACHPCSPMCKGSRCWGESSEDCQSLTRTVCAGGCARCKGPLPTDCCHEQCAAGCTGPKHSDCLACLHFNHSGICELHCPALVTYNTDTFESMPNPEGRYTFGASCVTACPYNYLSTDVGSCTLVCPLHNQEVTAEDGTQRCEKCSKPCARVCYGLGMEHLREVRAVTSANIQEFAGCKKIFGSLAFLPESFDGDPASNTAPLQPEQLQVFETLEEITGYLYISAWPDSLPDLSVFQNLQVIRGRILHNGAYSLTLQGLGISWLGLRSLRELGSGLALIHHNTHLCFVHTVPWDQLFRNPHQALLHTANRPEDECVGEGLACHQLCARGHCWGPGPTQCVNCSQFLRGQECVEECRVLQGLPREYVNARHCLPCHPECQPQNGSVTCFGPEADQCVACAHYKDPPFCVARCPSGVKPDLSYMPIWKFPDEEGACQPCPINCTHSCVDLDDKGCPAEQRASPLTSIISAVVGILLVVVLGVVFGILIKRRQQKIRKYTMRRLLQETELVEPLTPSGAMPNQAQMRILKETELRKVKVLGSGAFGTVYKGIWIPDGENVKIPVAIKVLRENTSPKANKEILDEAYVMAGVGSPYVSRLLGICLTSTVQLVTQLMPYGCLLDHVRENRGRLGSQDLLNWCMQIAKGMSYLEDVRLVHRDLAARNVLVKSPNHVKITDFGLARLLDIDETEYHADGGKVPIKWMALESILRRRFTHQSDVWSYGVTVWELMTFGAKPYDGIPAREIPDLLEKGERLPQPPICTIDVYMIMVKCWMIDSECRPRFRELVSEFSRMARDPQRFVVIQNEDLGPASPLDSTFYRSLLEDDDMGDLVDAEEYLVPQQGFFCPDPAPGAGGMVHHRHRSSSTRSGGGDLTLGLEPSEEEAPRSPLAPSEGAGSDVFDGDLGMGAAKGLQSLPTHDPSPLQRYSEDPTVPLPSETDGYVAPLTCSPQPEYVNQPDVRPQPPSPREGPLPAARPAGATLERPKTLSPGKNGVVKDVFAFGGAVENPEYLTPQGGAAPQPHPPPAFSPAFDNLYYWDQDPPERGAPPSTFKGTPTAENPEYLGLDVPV

[5] = biological target: Receptor tyrosine-protein kinase erbB-2 (Homo sapiens) (UniProt P04626); test: Inhibition of HER2 kinase domain phosphorylation in human BT474 cells at 0.4 uM after 18 hrs by Western blot analysis; assay type: cell-based; conditions: BT-474
Outline: (§2)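 BT-474 cells (RPMI-1640) and SKBR-3 cells (McCoy's), each with 10% FBS and insulin, plated in triplicate flasks and treated after 24 h with 0.4 μM compound or left untreated at 37 °C, 5% CO2. Lysates made with protease and phosphatase inhibitors; 40 μg protein run on 10% SDS-PAGE. Blots probed with p-HER2 antibody (1:3000, 15 h, 4 °C), detected by ECL; total HER2 blotted with an anti-ECD antibody.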

[6] = biological target: Receptor tyrosine-protein kinase erbB-2 (Homo sapiens) (UniProt P04626); test: Inhibition of HER2 kinase domain phosphorylation in human SKBR3 cells at 0.4 uM after 18 hrs by Western blot analysis; assay type: cell-based; conditions: SK-BR-3; outline: as §2
[7] = biological target: Receptor tyrosine-protein kinase erbB-2 (Homo sapiens) (UniProt P04626); test: Inhibition of HER2 kinase domain phosphorylation in human BT474 cells at 0.4 uM by Western blot analysis; assay type: cell-based; conditions: BT-474, TDE = time-dependent effect; outline: as §2
[8] = biological target: Receptor tyrosine-protein kinase erbB-2 (Homo sapiens) (UniProt P04626); test: Inhibition of HER2 kinase domain phosphorylation in human SKBR3 cells at 0.4 uM by Western blot analysis; assay type: cell-based; conditions: SK-BR-3, TDE = time-dependent effect; outline: as §2
[9] = biological target: Receptor tyrosine-protein kinase erbB-2 (Homo sapiens) (UniProt P04626); test: Binding affinity to HER2 extracellular domain in human SKBR3 cells assessed as inhibition of HER3 binding at 0.8 uM after 24 hrs by confocal microscopy-based proximity ligation assay; assay type: cell-based; conditions: SK-BR-3
Outline: (§3)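 SKBR-3 cells seeded at 5 × 10^4 per chamber well and grown 24 h at 37 °C, then treated 24 h. Cells fixed in ice-cold methanol at −20 °C and blocked in 5% BSA 1 h. Primary antibodies anti-HER2 (rabbit) and anti-HER3 (mouse), each 1:400, applied overnight at 4 °C. Duolink PLA probes, ligation and amplification at 37 °C, then confocal imaging of red heterodimer spots.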

[10] = biological target: Receptor tyrosine-protein kinase erbB-2 (Homo sapiens) (UniProt P04626); test: Binding affinity to HER2 extracellular domain in human SKBR3 cells assessed as inhibition of HER3 binding at 0.5 uM after 24 hrs by confocal microscopy-based proximity ligation assay; assay type: cell-based; conditions: SK-BR-3; outline: as §3

| Drug uptake [1] | Drug uptake (SK-BR-3 [2]) | Drug uptake (SK-BR-3 [3]) | inhibition [4] | inhibition [5] | inhibition [6] | inhibition [7] | inhibition [8] | inhibition [9] | inhibition [10] | SMILES |
| --- | --- | --- | --- | --- | --- | --- | --- | --- | --- | --- |
| Active | Active | tde |  |  |  |  |  |  |  | Cc1cc(C)n2c1C=C1C=CC(CCCCC(=O)N[C@@H](CCCNC(=N)N)C(=O)NC(CC(=O)N[C@@H](Cc3ccccc3)C(=O)O)c3cccc4ccccc34)=[N+]1[B-]2(F)F (stereo not given in full) |
|  |  |  | Active | Active | Active | tde | tde | Active | inactive | N=C(N)NCCC[C@H](N)C(=O)NC(CC(=O)N[C@@H](Cc1ccccc1)C(=O)O)c1cccc2ccccc12 (stereo not given in full) |
